Measured values gathered from unrelated publications.
Protocols differ between the studies behind these lines.
Effect on: metabolic stability

| SMILES | test system | setting | quantity | result |
| --- | --- | --- | --- | --- |
| CC(=O)N(C)C1CCN(c2cc(F)cc(NC(=O)c3cc4c(F)ccc(C)c4[nH]3)c2)C1 (centres unmarked) | mouse, hepatocytes | 0.5 µM, 1 h | scaled CLint | 239 mL/min/kg |
| c1ccc(-c2nc(Nc3ccn4nccc4c3)c3ccccc3n2)nc1 | mouse, liver microsomes |  | microsomal CLint | 325 µL/min/mg |
| Cc1ccc(F)c2cc(C(=O)N[C@@H]3CCC[C@H](N4CCOCC4)C3)[nH]c12 | mouse, hepatocytes | 0.5 µM, 1 h | scaled CLint | 2170 mL/min/kg |
| CC(=O)Nc1cc(Nc2cc(NC3CC3)n3ncc(C#N)c3n2)ccc1N1CCC[C@H](O)C1 | male CD-1 mouse, hepatocytes | 1 µM, serum-free | scaled CLint | 511 mL/min/kg |
| CO[C@@H](C[C@H]1C(C)=CC[C@@H]2[C@]3(C)C[C@H](O[C@@H]4O[C@@H](C)[C@H](OC(=O)c5cccc(O)c5)[C@@H](O[C@@H]5O[C@H](CO)[C@@H](O)[C@H](O)[C@H]5NC(C)=O)[C@H]4O)[C@@H](O)C(C)(C)[C@H]3CC[C@]21C)[C@H](N)C(=O)O | mouse, hepatocytes | 1 µM | hepatocyte CLint | 4.69 µL/min/10⁶ cells |
| Cc1cc(Cl)c(Cl)cc1NC(=O)c1cc([N+](=O)[O-])c(N2CCNCC2)cc1Cl | CD-1 mouse, liver microsomes | 1 µM, 1 h, pH 7.4 | scaled CLint | 25 mL/min/kg |
| CN[C@@H]1CCCN(c2ccc(Nc3cc(NC4CC4)n4ncc(C#N)c4n3)cc2NC(C)=O)C1 | male CD-1 mouse, hepatocytes | 1 µM, serum-free | scaled CLint | 162 mL/min/kg |
| c1ccc(-c2nc(NCc3nccs3)c3ccccc3n2)nc1 | mouse, liver microsomes |  | microsomal CLint | 224 µL/min/mg |
| O=C(Nc1cncc(-c2nc3ccccc3s2)c1)c1cc([N+](=O)[O-])c(N2CCNCC2)cc1Cl | CD-1 mouse, liver microsomes | 1 µM, 1 h, pH 7.4 | scaled CLint | 10 mL/min/kg |
| N#Cc1ccccc1-c1nc(N2CCC(c3ccccn3)C2)c2ccccc2n1 (centres unmarked) | mouse, liver microsomes |  | microsomal CLint | 717 µL/min/mg |
| O=C(Nc1ccc(Cl)c(Cl)c1)c1ccc(N2CCNCC2)c([N+](=O)[O-])c1 | CD-1 mouse, liver microsomes | 1 µM, 1 h, pH 7.4 | scaled CLint | 12 mL/min/kg |
